≈ marks a conversion by molar mass, not a printed value.
Tests used:
[1] = Cmax in human infected with HCV genotype 1 at 160 mg administered once daily for 2 days; format: ADME; parameters: dose 160 mg; settings: in vivo
Method in brief: (§1)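 HCV GT1-infected patients (N=4) given 160 mg once daily for 2 days; plasma Cmax, AUC and t1/2 determined.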

Hepatitis C virus [2] = assay: Antiviral activity against HCV genotype 1a H77 infected in human HuH7 cells harboring HCV subgenomic bicistronic replicon after 3 days by luciferase reporter gene assay; format: functional, cell-based, Hepacivirus hominis; settings: genotype 1a H77, Huh-7, 72 h
Method in brief: (§2)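 Subgenomic genotype 1a (H77) or 1b (Con1) replicons carrying firefly luciferase, transfected into Huh-7 cells. Replication inhibition was read as luciferase level in cell lysate on a luminometer and reported as EC50. Runs were done without human plasma or with 40% human plasma added, to assess inhibitor–protein binding.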

[3] = Aqueous solubility of the compound at pH 7.2; format: physicochemical; settings: buffer, read-out: solubility
[4] = Half life in dog at 2.5 mg/kg, po; format: ADME, organism-based, Canis lupus familiaris; settings: in vivo
[5] = Ratio of drug level in dog liver to plasma at 2.5 mg/kg, po after 12 hrs; format: ADME, organism-based, Canis lupus familiaris
[6] = Inhibition of HCV genotype 2a NS5B RNA dependent RNA polymerase assessed as reduction in [3H]UTP incorporation in to RNA preincubated for 15 mins followed by [3H]UTP addition measured after 3 hrs by microbeta scintillation counting method; parameters: species or system Hepatitis C virus subtype 2a
[7] = Ratio of drug level in Sprague-Dawley rat liver to plasma at 5 mg/kg, po after 12 hrs; format: ADME, organism-based
Method in brief: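 Male/female not given; Sprague-Dawley rats, n = 3 per experiment, single 5 mg/kg oral dose given as a solution in DMSO:PEG400 (1:9, v/v). Drug concentrations measured in liver tissue and plasma at 12 h and 24 h post-dose; value reported as the liver-to-plasma concentration ratio.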

Plasma [8] = assay: Drug level in po dosed Sprague-Dawley rat plasma up to 24 hrs; format: ADME, organism-based; settings: in vivo
Method in brief: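 Sprague-Dawley rats given oral doses; liver tissue and plasma levels measured at 12 and 24 h; liver:plasma ratio calculated.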

[9] = Half life in Sprague-Dawley rat at 5 mg/kg, po; format: ADME, organism-based; settings: in vivo
Method in brief: (§3)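 Sprague-Dawley rats, n = 3 per experiment; solution in DMSO:PEG400 (1:9, v/v) given IV or oral; 5 mg/kg for both routes, and 30 mg/kg oral; plasma t1/2, Vss, clearance, Cmax, AUC and F% determined.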

[10] = Half life in dog at 2.5 mg/kg, iv; format: ADME, organism-based, Canis lupus familiaris; settings: in vivo
[11] = Half life in human infected with HCV genotype 1 at 160 mg administered once daily for 2 days; format: ADME; settings: in vivo; method in brief: as §1
Hepatitis C virus [12] = assay: Antiviral activity against HCV genotype 1a H77 infected in human HuH7 cells harboring HCV subgenomic bicistronic replicon after 3 days in presence of 40% human plasma by luciferase reporter gene assay; format: functional, cell-based, Hepacivirus hominis; settings: genotype 1a H77, Huh-7, 72 h; method in brief: as §2
Plasma [13] = assay: Drug uptake in human plasma administered as single dose; format: ADME, cell-free
[14] = AUC (infinity) in human at 320 mg administered as single dose; format: ADME; parameters: dose 320 mg, time infinity; settings: in vivo
Method in brief: (§4)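 Single oral doses of 80, 160 or 320 mg in healthy subjects; plasma concentration-time profiles reported as mean (+SD); Cmax and terminal phase half-life derived.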

[15] = Terminal half life in human at 320 mg administered as single dose; format: ADME; settings: in vivo, read-out: beta t1/2 (converted); method in brief: as §4
[16] = Half life in dog at 30 mg/kg, po; format: ADME, organism-based, Canis lupus familiaris; settings: in vivo
[17] = Oral bioavailability in Sprague-Dawley rat at 5 mg/kg; format: ADME, organism-based; settings: in vivo; method in brief: as §3
[18] = Cmax in dog at 30 mg/kg, po; format: ADME, organism-based, Canis lupus familiaris; parameters: dose 30 mg/kg, route oral; settings: in vivo
Rattus norvegicus [19] = assay: AUC in Sprague-Dawley rat at 30 mg/kg, po; format: ADME, organism-based; settings: in vivo; method in brief: as §3
Rattus norvegicus [20] = assay: AUC in Sprague-Dawley rat at 5 mg/kg, iv; format: ADME, organism-based; settings: in vivo; method in brief: as §3
[21] = Plasma clearance in dog at 2.5 mg/kg, iv; format: ADME, organism-based, Canis lupus familiaris
[22] = Cmax in Sprague-Dawley rat at 30 mg/kg, po; format: ADME, organism-based; parameters: dose 30 mg/kg, route oral; settings: in vivo; method in brief: as §3
[23] = Tmax in human at 80 mg administered as single dose; format: ADME; settings: in vivo

SMILES: COc1c(/C=C/c2ccc(NS(C)(=O)=O)cc2)cc(-n2ccc(=O)[nH]c2=O)cc1C(C)(C)C [ABT-072]
- Cmax [1]: 415 ng/mL
- EC50 (Hepatitis C virus [2]): 1.1 nM
- solubility [3]: 20.7 µM (≈ 9.72 µg/mL)
- half-life [4]: 5.4 h
- Kp at 12 h [5]: 11
- IC50 [6]: 23000 nM
- Kp at 12 h [7]: 71
- Drug uptake (Plasma [8]): Dose-dependent effect
- half-life [9]: 3.1 h
- half-life [10]: 5.5 h
- half-life [11]: 8.56 h
- EC50 (Hepatitis C virus [12]): 19 nM
- Drug uptake (Plasma [13]): Dose-dependent effect
- AUC(0-inf) [14]: 7200 ng·h/mL
- half-life [15]: 7.01 h
- half-life [16]: 9.6 h
- bioavailability [17]: 44%
- Cmax [18]: 7560 ng/mL
- AUC (Rattus norvegicus [19]): 21600 ng·h/mL
- AUC (Rattus norvegicus [20]): 5730 ng·h/mL
- clearance [21]: 2.5 mL/min/kg
- Cmax [22]: 2000 ng/mL
- Tmax [23]: 5.1 h

— ChEMBL document CHEMBL4024799, “Synthesis and Biological Characterization of Aryl Uracil Inhibitors of Hepatitis C Virus NS5B Polymerase: Discovery of ABT-072, a trans-Stilbene Analog with Good Oral Bioavailability” (J Med Chem, 2018)
